High-throughput results (PubChem)
Sampled rows, rich in hits. Any-hit rate of the full collection: about 1.8%.
zVAD death inh = inhibitors of zVAD-triggered necroptosis, primary screen, L929 cells; AID 1377, 2008; hit rate 0.38% among 220,000; L929 zVAD necroptosis rescue, ATP luminescence, 24 h; with zVAD 60 µM; viability rescue, % at 10 µM;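 active = activation, scaled between plate controls, above about 75%, limit read from the data; inactive = activation under that limit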;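 also: 0% = zVAD with DMSO and 100% = DMSO alone without zVAD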
Mdm2 ligase inh = MDM2-luciferase reporter signal enhancers, primary screen, MDM2 E3 ligase inhibitor project, cell-based, luminescence, 1536-well. E3 ubiquitin-protein ligase Mdm2 (Homo sapiens), Q00987. hit rate 0.11% among 210,000. signal enhancement, % at 5 µM. cell-based MDM2 ubiquitination luciferase reporter, 2 h; 0 = plate control, 100 = twice control, blank-subtracted. AID 1230, 2008;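 active = signal enhancement of 30% or more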;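 also: luminescence tracks abundance of the self-degrading MDM2-luciferase fusion protein; higher signal means inhibition of MDM2 E3 ligase activity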
Target sequence (Q00987 whole entry, looked up, the tested form may be a part): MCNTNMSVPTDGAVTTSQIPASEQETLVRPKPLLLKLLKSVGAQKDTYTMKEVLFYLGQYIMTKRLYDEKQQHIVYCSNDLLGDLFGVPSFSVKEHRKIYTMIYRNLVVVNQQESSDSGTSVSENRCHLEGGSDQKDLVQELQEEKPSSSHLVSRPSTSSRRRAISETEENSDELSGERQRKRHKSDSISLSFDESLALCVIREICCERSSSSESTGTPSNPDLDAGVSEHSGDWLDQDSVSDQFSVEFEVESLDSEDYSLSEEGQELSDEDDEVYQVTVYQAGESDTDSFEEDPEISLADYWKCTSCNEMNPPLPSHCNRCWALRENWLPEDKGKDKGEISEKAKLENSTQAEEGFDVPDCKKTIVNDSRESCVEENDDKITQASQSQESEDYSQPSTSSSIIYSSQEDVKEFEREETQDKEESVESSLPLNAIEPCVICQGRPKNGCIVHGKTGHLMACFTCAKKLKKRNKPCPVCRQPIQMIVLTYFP
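test system = mammalian cells stably expressing self-ubiquitinating, self-degrading MDM2 E3–luciferase fusion | quantity = 2000 cells/well | incubation = cell settling 4 h, compound treatment 2 h, both 37 °C | signal = luminescence with SteadyLite reagent, 15 min at room temperature | evaluation = % enhancement relative to plate controls after blank subtraction | benchmarks = plate controls and plate blanks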
TNF death inh = inhibitors of TNF-alpha triggered necroptosis, primary screen, cell-based, Jurkat FADD-/-, single concentration | Jurkat FADD-/- TNF necroptosis rescue, ATP luminescence, 24 h; 0 = TNF only, 100 = no-TNF cells | activation (protection from cell death), % at 10 µM | hit rate 0.068% among 220,000 | AID 463075, 2010;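 active = activation, meaning protection from cell death, of at least 50% relative to plate controls; inactive = activation below 50%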;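 also: necroptosis triggered by 40 ng/mL TNF-alpha added together with compound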
Dynein transport = inhibitors of GR-EGFP nuclear translocation, primary screen, dynein cargo transport inhibitor project, imaging, high-content, 3617.4 mouse cells | hit rate 0.47% among 220,000 | z-score, hits read low | test concentration mostly 20 µM; stimulated with dexamethasone, 1 µM; stronger effect = lower value;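 active = plate z-score of nuclear minus cytoplasmic receptor signal below a set negative limit, without overly bright fluorescence or cell loss, cut at about -3.5 in these data, passing the limit was not always enough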;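 also: z-score of nuclear minus cytoplasmic ring GR-EGFP intensity difference per well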
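medium = tetracycline-free induction medium containing charcoal-stripped FBS | probe or stimulus = dexamethasone, 1.0 µM final | timing = 48 h induction, then 1 h compound, then 30 min agonist, 37 °C | detection = automated 10x imaging of fixed Hoechst-stained cells | read-out basis = nuclear versus cytoplasmic GR-EGFP signal, averaged per well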
Autophagy HCS = autophagy modulators in MEF cells, primary screen, imaging, high-content, MEF GFP-LC3 | MEF GFP-LC3 puncta imaging; test concentration mostly 10 µM | hit rate 0.98% among 190,000 | calls only at 10 µM (by protocol);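 active = percentage of spot-positive cells more than 3 SD above its plate mean, without a fluorescence outlier flag or 80% toxicity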;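 also: spot-positive cell cutoff set from DMSO-treated cells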
zVAD necrop conf = inhibitors of zVAD-triggered necroptosis in L929, confirmation, L929 cells, duplicate runs. shares compounds with zVAD death inh. L929 zVAD-induced necroptosis rescue, ATP luminescence, 24 h. activation (protection from necroptosis), % at 10 µM. hit rate 16% among 760. AID 463117, 2010;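 active = mean protection from necroptosis of at least 50% over duplicate tests; inactive = mean protection below 50%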;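 also: 0% = cells with zVAD alone and 100% = vehicle cells without zVAD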
Dynein inh conf = dynein cargo transport inhibitors, GR-EGFP translocation, confirmation, imaging, high-content imaging, GR-EGFP cells; shares compounds with Dynein transport; 3617.4 GR-EGFP nuclear translocation imaging, dexamethasone-induced; calls only at 20 µM; hit rate 69% among 1,000;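 active = inhibition of receptor movement into the nucleus at or above a set limit in both runs, with normal cell brightness and cell count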;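 also: dexamethasone at 1 µM final in well for 30 min; nuclear minus cytoplasmic GR-EGFP mean intensity difference in channel 2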
Starred values were filed as active, the others as inactive; i = inactive; · = no result given; + = active, no number.

SMILES	zVAD death inh	Mdm2 ligase inh	TNF death inh	Dynein transport	Autophagy HCS	others
COc1cc(C[C@@H](C)N)c(OC)cc1I	0	-4	7	-0.74	·
O=[N+]([O-])c1ccc(NCc2ccccc2)c2nonc12	0	-9	-1	-6.8*	i	Dynein inh conf=+
O=C1NC(=O)N(c2ccccc2)C(=O)/C1=C\c1ccc([N+](=O)[O-])o1	1	-7	-1	0.073	·
CCOc1ccc(N2C(=O)/C(=C\c3cccs3)C(=O)NC2=S)cc1	0	-28	-1	-4.4*	i	Dynein inh conf=+
C[C@H]1C[C@@H](C)C(=O)[C@@H]([C@H](O)CC2CC(=O)NC(=O)C2)C1	77*	-60	-2	0.81	i	zVAD necrop conf=80*
CCC(=NCc1cccnc1)c1c(O)n(-c2ccc(Cl)cc2)c(=O)[nH]c1=O	1	0	-1	2.4	·
O=c1[nH]c(O)c(/C=C2\C=NN=C2c2ccccc2)c(=O)[nH]1	0	1	0	-0.37	i
COc1ccc(OC)c(N2C(=O)NC(=O)/C(=C\c3ccc([N+](=O)[O-])s3)C2=O)c1	0	-13	-14	-5.6*	i	Dynein inh conf=+
CC12CN3CN(C1)CC(C)(C3)C2=NO	1	7	1	-0.7	i
CN(C)c1ccc(N=Cc2c(O)n(CCC3=CCCCC3)c(=O)[nH]c2=O)cc1	3	5	1	-0.73	+
COc1ccc(NC(=O)c2cc([N+](=O)[O-])ccc2N2CCNCC2)cc1	1	-18	2	1.7	+
O=c1cc(C(F)(F)F)c2cc3c4c(c2o1)CCCN4CCC3	0	-18	-2	-4.8*	i	Dynein inh conf=+
O=C1NC(=O)N(c2ccccc2)C(=O)/C1=C\c1ccc([N+](=O)[O-])s1	-1	-1	-24	-6*	·	Dynein inh conf=+
Cc1cc(C)cc(N2C(=O)NC(=O)/C(=C\C=C\c3ccco3)C2=O)c1	0	17	-7	-4.5*	i	Dynein inh conf=+
CCc1ccc(C(=O)C23CN4CN(CN(C4)C2)C3)cc1	0	-3	-1	0.48	i
CN1C2CCC1/C(=C/c1ccccn1)C(=O)/C2=C\c1ccccn1	40	-5	-1	-3.6*	i
Nc1ccc2nonc2c1[N+](=O)[O-]	1	-19	0	0.67	i
CCC(C)n1c(O)c(C=NCC2CCCO2)c(=O)[nH]c1=S (stereo unspecified)	0	-4	-1	-0.7	·
O=[N+]([O-])c1ccc(N2CCNCC2)cc1N1CCCCC1	0	-15	2	1.2	i
O=C1NC(=O)N(Cc2ccc(F)cc2)C(=O)/C1=C\C=C\c1ccco1	-1	4	-25	-5.1*	·	Dynein inh conf=+
Cc1c2ccncc2c(C)c2c1[nH]c1ccccc12	44	·	-29	-3.7	+
c1ccc(C2CC3CC4(CCCC4)N2O3)cc1 (stereo unspecified)	30	-19	94*	0.79	i
O=C1NC(=O)N(c2ccccc2)C(=O)/C1=C\C=C\c1ccccc1	0	26	-25	-6*	·	Dynein inh conf=+
O=C1NC(=O)N(c2ccc(Br)cc2)C(=O)/C1=C/c1ccsc1	0	-1	0	0.11	+
CCN(CC)c1ccc(N=Cc2c(O)n(CCC3=CCCCC3)c(=O)[nH]c2=O)cc1	10	-20	0	0.19	+
SMILES	zVAD death inh	Mdm2 ligase inh	TNF death inh	Dynein transport	Autophagy HCS	others
C=CCn1c(O)c(C=Nc2ccc(N(CC)CC)cc2)c(=O)[nH]c1=O	1	-14	0	-0.069	i
CCN(CC)P(=O)(c1n(CC)cc[n+]1CC)N(CC)CC	4	-5	0	-0.038	i
CN1C(=O)NC(=O)/C(=C/c2ccc([N+](=O)[O-])s2)C1=O	-1	-8	-24	-5.5*	·	Dynein inh conf=+
CCc1ccc(N2C(=O)NC(=O)/C(=C\C=C\c3ccco3)C2=O)cc1	1	·	-20	-3.9*	·	Dynein inh conf=+
CCCC(=O)NC(Oc1ccc(C(C)=O)cc1)C(Cl)(Cl)Cl (stereo unspecified)	2	-2	0	-0.49	i
O=C1/C(=C/c2ccc([N+](=O)[O-])cc2)N2CCC1CC2	1	-15	4	-0.58	i
CCNC(=S)NCCC1=c2ccccc2=N/C1=C\c1c(O)n(C)c(=O)n(C)c1=O	0	-9	-3	-0.68	·
CN(C)C(=S)SSC(=S)N(C)C	18	41*	-8	-2.2	+
CC1=CC(=C2C(=O)NC(=O)NC2=O)C=C(C(F)(F)F)N1Cc1ccccc1	0	-6	-3	-0.22	i
CC1=CC(=C2C(=O)NC(=S)NC2=O)C=C(C(F)(F)F)N1Cc1ccccc1	-3	-3	-9	-0.12	+
CCN(CC)c1ccc(N=Cc2c(O)n(-c3ccc(OC)cc3)c(=O)[nH]c2=O)cc1	-1	0	-2	-5.1	i
O=c1[nH]sc2cc(F)ccc12	-1	-19	-5	-4.9*	i	Dynein inh conf=+
O=C1/C(=C/c2ccccc2Cl)N2CCC1CC2	1	-8	6	-1.9	·
Cc1cc2c(C(F)(F)F)cc(=O)oc2c2c1NCCC2	0	-10	-6	0.12	i
CN1C(=O)NC(=O)/C(=C/c2ccc([N+](=O)[O-])o2)C1=O	1	-10	2	-0.24	·
S=C=Nc1ccccn1	0	-6	0	-0.56	i
COc1ccc(N2C(=O)NC(=O)/C(=C\c3ccccc3[N+](=O)[O-])C2=O)cc1	-1	-12	0	0.12	i
Cc1ccc(N2C(=O)NC(=O)/C(=C/C=C/c3ccco3)C2=O)cc1	1	-11	-12	-4.5*	i	Dynein inh conf=+
CC(C)CN1CCN(Cc2ccc(C(F)(F)F)cc2)CC1CCO (stereo unspecified)	-2	-15	2	0.4	·
O=C1Nc2ccccc2/C1=C/c1cnc[nH]1	86*	-14	-22	0.56	i	zVAD necrop conf=79*
